NOD2-RIPK2 inh: inhibitors of human NOD2-RIPK2 interaction; CHO BLA complementation NOD2-RIPK2, CCF4 ratio; inhibition, % at 4.98 µM; 360,000 tested, 0.38% active; in the data active = inhibition above about 21%
CHOP inhibitor: inhibitors of CHOP induction in ER stress response. CHO-K1 CHOP-promoter luciferase, tunicamycin-induced, 15-18 h. inhibition, % at 10 µM. AID 2732. 220,000 tested, 3.8% active;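 active = compounds that reduced the stress-induced luciferase reporter signal by more than about 70% of percent inhibition, limit read from the data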
UPR XBP1 act: activators of adaptive arm of unfolded protein response (XBP1); CHO-XBP1 luciferase reporter, IRE1-XBP1 UPR activation, luminescence; percent of tunicamycin response, DMSO as zero; activation, % at 20 µM; 330,000 tested, 0.33% active; AID 463104;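 active = versus positive control, 20 µM dose yields 30% or more activation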
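Signal: luciferase luminescence; Assay system: CHO-XBP1 luciferase reporter cells; Amount: one thousand reporter cells per well; Dosing: 20 µM single concentration, DMSO 1%; Benchmarks: high control tunicamycin 10 µg/mL final, low control DMSO vehicle only; Schedule: 6 h compound exposure at 37 °C, 5% CO2; Evaluation: percent activation relative to tunicamycin reference.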
TLR9-MyD88 inh: blocks human TLR9 binding to MyD88; AID 504734; Q9NR96+Q99836; 340,000 tested, 0.21% active; inhibition, % at 4.98 µM; CHO BLA complementation TLR9-MyD88, CCF4 FRET ratio;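 active = inhibition above the mean over all tested compounds plus 3 SD, cut at about 21% in these data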
TLR4-MyD88 BLA: inhibitors of human TLR4-MyD88 binding; HeLa CL3-4 TLR4/MyD88 BLA complementation, FRET ratio; AID 861; 200,000 tested, 0.18% active; inhibition, % at 8.4 µM; in the data active = inhibition above about 25%
CHOP UPR activ: activators of apoptotic arm of unfolded protein response (CHOP); AID 449763; CHO-CHOP luciferase reporter, UPR activation, luminescence; percent of tunicamycin response over DMSO baseline; 330,000 tested, 0.34% active; activation, % at 10 µM;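 active = at 10 µM dose, activation of 40% or more, normalized to positive control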
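assay system = CHO CHOP reporter cells | amount = 500 CHO-CHOP cells per well | buffer or medium = F12 with 10% FBS | incubation = 16-18 h cell attachment, then 6 h compound exposure, 37 °C | detection = luminescence read with Steady-Glo | read-out = percent activation relative to tunicamycin control | controls = tunicamycin high control, DMSO low control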
Numbers stand for hits; i = inactive; nt = no result given. The entries come from a sample that favours hits as a whole.

SMILES | NOD2-RIPK2 inh | CHOP inhibitor | UPR XBP1 act | TLR9-MyD88 inh | TLR4-MyD88 BLA | CHOP UPR activ
O=C(COC(=O)c1c(Cl)ccc(Cl)c1Cl)NC(=O)NCc1ccccc1 | i | 84 | i | i | i | i
CN(CCc1ccccc1)C(=O)c1ccc(NC(=O)Cc2ccc(NC(=O)C3CCCN(C(=O)CCc4ccccc4)C3)cc2)cc1 (stereo not given) | i | nt | nt | i | nt | nt
O=C(CCN1C(=O)/C(=C/c2ccccc2Cl)SC1=S)Nc1ccccc1C(=O)O | i | nt | i | i | nt | i
O=C(NCCCN1CCOCC1)c1cc(S(=O)(=O)N2CCCCC2)ccc1Cl | i | nt | nt | i | nt | nt
CCOC1=C2[C@H](c3ccc(Cl)cc3)N(S(=O)(=O)c3ccc(C)cc3)C[C@H]2n2c(=O)n(-c3ccccc3)c(=O)n2C1 | i | nt | nt | nt | nt | nt
O=C(COc1cc(F)ccc1[N+](=O)[O-])Nc1cc(S(=O)(=O)N2CCCC2)ccc1Cl | i | nt | i | i | nt | i
COc1ccc(-c2cc(-c3c(O)c(OC)c4occc4c3OC)[nH]n2)cc1 | i | 86 | i | i | i | i
CCOc1cc2[nH]c(=S)n(CCC(=O)NCc3ccco3)c(=O)c2cc1OCC | i | i | i | i | i | i
COc1ccc(C(C)=O)cc1Cn1c(C)c(C(=O)NCc2ccc3c(c2)OCO3)sc1=O | i | nt | nt | nt | nt | nt
CCN(CC)CCNC(=O)c1ccc(NC(=O)COc2ccccc2F)cc1 | i | i | i | i | i | i
C/C(=N\NC(=O)c1ccccc1NC(=O)c1ccc(Cl)cc1)c1ccncc1 | i | 72 | i | i | i | i
CCOC(=O)C1Oc2ccccc2C(c2ccoc2)=C1C(=O)OC (stereo not given) | i | nt | i | i | nt | i
CCN(CC)C(=O)C1=C(C)N(Cc2ccc(C(C)(C)C)cc2)C(=O)C(CC(=O)NCC2CCCCC2)C1 (stereo not given) | i | nt | nt | i | nt | nt
CC(C)COP(=O)(OCC(C)C)C(Nc1ccccc1)c1ccc(F)cc1 (stereo not given) | i | 75 | i | i | i | i
CN1CCN(C2CN(Cc3cn(Cc4ccc(Cl)cc4)nn3)S(=O)(=O)C2)CC1 (stereo not given) | i | nt | nt | nt | nt | nt
CCc1nc(Nc2ccc(OC)c(OC)c2)c2nnn(Cc3ccccc3Cl)c2n1 | i | 91 | i | i | i | i
COc1cc(/C=N/O)ccc1OCc1ccc(C(=O)O)cc1 | i | 90 | i | i | i | i
CCCCCCCn1c(=O)c(C(=O)OC)c(N)c2ccccc21 | i | 73 | i | i | nt | i
CCCCCCOc1ccc(N2C(=O)CC(S/C(N)=N/N=C(\C)c3cccs3)C2=O)cc1 (stereo not given) | i | 88 | i | i | i | i
COc1ccc(CN(C)CCCn2cnc(C(=O)Nc3ccc(C)c(C)c3)n2)cc1OC | i | nt | nt | i | nt | nt
CCOc1cc(/C=N/O)ccc1OCc1ccc(F)cc1 | i | i | i | i | i | i
CCN=C1S/C(=C\c2cn(C(C)=O)nc2-c2ccccc2)C(=O)N1CC | i | 71 | i | i | i | i
CC(NC(=O)c1ccccc1Br)c1nnc(SCC(=O)NC2CCCCC2)n1C (stereo not given) | i | nt | i | i | nt | i
CCCN(CCC)c1nc2ccccc2nc1C(C#N)C(=O)OC(C)COC (stereo not given) | nt | 86.6 | i | nt | i | i
COC1=CC(=O)OC(c2ccc(C#N)cc2)C1 (stereo not given) | i | nt | nt | nt | nt | nt
SMILES | NOD2-RIPK2 inh | CHOP inhibitor | UPR XBP1 act | TLR9-MyD88 inh | TLR4-MyD88 BLA | CHOP UPR activ
COC(=O)C1=C(CSc2nc3ccccc3o2)NC(=O)NC1c1cc(C)ccc1C (stereo not given) | i | 80 | i | i | i | i
O=c1c2ccccc2c(-c2ccc(O)cc2)nn1-c1cccc(C(F)(F)F)c1 | i | 93.7 | i | i | i | i
CCOC(=O)C1=C(CSc2nc3ccccc3s2)NC(=O)NC1c1ccc(OC)cc1 (stereo not given) | i | 84 | i | i | i | i
Cc1cccc(-n2c(=O)[nH]c3c(C(N)=O)nc(-c4ccccc4Cl)nc32)c1 | i | 91 | i | i | i | i
Clc1ccc(Oc2nc(Oc3ccc(Cl)cc3)nc(N3CCOCC3)n2)cc1 | i | i | i | i | i | i
NS(=O)(=O)c1ccc(NC(=O)CN(C(=O)C(F)(F)F)C2CCCC2)cc1 | i | nt | nt | i | nt | nt
O=[N+]([O-])c1ccc(/C=N/n2cnc3ccccc32)s1 | i | 83 | i | i | i | i
O=C(Nc1ccc(OC(F)F)cc1)c1ncc(Cl)c(Cl)c1Cl | i | i | i | i | i | i

Assay outcomes deposited in PubChem by several laboratories.
